# CSC inhib = cancer stem cell viability inhibitors, primary screen, luminescence | cancer stem cell-like cells viability | inhibition, % at 7.5 µM | 1.1% of 300,000 active | AID 2717, 2010; in the data active = inhibition above about 75%; tested in HMLE shEcad cells
# Beta apoptosis = inhibitors of cytokine-induced beta cell apoptosis, primary screen, luminescence; INS-1E cytokine-induced death, ATP luminescence, 48 h; percent of positive-control rescue, neutral wells zero; protection from apoptosis, % (no concentration beside the values); 0.8% of 300,000 active; AID 435005, 2010;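 active = Every replicate reaches about 75%, or at least half do and their mean reaches it too, limit read from the data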;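 also: 0% = cytokine-treated negative control wells and 100% = positive control rescue; higher means more ATP so stronger rescue from cytokine killing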
# MC4R antagonist = MC4R antagonists of cAMP signaling, primary screen, cell-based, TR-FRET, antagonist arm of biased-ligand search; Melanocortin receptor 4 (Homo sapiens), P32245; MC4R-expressing cells, MTII-stimulated cAMP, LANCE TR-FRET; inhibition, % at 6.5 µM; 0.48% of 360,000 active;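 active = inhibition above its plate's cutoff, the mean of tested wells on that plate plus 3 SD, cut at about 29% in these data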;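 also: 0% = Melanotan II alone and 100% = Melanotan II plus saturating MCL0020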
#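 Material: human MC4R-expressing U2OS cells. Probe or stimulus: Melanotan II challenge. Dosing: 6.5 µM single dose. Times: 30-min compound, 1-h challenge, 1-h detection, room temperature. Technique: TR-FRET with Eu-cAMP and labeled anti-cAMP, 671 nm. Replication: singlicate.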
# MC4R ag barr = MC4R agonists recruiting beta-arrestin, primary screen, cell-based, luminescence, agonist arm of biased-ligand search; activation, % at 8.9 µM; Melanocortin receptor 4 (Homo sapiens), P32245; 0.98% of 360,000 active; AID 540308, 2011; U2OS MC4R beta-arrestin complementation; percent of melanotan II response, DMSO zero;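 active = activation above a per-plate cutoff, the mean activation of sample wells on that plate plus 3 SD, cut at about 8% in these data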
# ANO1 block = TMEM16A chloride channel inhibitors, primary screen, cell-based, HTS; Anoctamin-1 (Mus musculus), Q8BHY3; HEK293 TMEM16A/YFP iodide influx fluorescence, ionomycin; normalized B-score (activity score, 25-100; higher = stronger inhibition) at 10 µM; 1.2% of 310,000 active;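 active = ratio plate-corrected score three or more library SD toward inhibition, starting fluorescence score within five deviations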;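 also: score derived from kinetic fluorescence span divided by baseline fluorescence per well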
# Target sequence (Q8BHY3 whole entry, looked up): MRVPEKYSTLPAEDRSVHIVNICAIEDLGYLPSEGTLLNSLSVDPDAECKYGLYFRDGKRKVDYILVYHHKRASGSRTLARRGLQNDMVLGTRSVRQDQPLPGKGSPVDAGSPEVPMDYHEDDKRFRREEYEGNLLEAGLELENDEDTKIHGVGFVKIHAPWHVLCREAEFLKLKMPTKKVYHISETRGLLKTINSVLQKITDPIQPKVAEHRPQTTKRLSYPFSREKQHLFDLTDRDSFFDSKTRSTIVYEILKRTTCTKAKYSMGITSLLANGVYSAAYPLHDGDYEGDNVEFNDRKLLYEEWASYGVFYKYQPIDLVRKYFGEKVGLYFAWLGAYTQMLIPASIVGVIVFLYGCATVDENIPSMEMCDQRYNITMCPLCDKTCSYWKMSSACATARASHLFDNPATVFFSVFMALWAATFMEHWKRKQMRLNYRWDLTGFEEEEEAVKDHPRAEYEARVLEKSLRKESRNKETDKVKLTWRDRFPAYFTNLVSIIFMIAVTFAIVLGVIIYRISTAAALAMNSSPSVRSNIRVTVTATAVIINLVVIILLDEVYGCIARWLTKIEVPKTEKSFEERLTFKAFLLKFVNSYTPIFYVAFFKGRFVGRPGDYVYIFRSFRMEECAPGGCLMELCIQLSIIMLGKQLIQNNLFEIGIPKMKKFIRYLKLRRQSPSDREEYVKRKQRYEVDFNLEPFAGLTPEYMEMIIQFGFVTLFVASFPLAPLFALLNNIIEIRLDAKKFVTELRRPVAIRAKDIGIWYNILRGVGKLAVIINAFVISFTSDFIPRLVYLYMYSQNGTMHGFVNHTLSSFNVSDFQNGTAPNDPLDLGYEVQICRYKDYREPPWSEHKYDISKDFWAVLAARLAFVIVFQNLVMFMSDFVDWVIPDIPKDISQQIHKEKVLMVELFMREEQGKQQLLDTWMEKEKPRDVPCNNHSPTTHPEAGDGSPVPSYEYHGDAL
# TMEM16A act = TMEM16A chloride channel activators or potentiators, primary screen, cell-based, HTS. AID 623877, 2012. 0.3% of 340,000 active. B-score at 10 µM. HEK293 TMEM16A/YFP-H148Q/I152L, iodide quench fluorescence; active compounds read low. Anoctamin-1 (Mus musculus), Q8BHY3;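 active = fluorescence-ratio B-score plate-corrected deviation score at least 3 library SD below zero, with starting fluorescence score within 5 deviations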;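 also: channel opened by trigger with iodide after compound preincubation; score built on the fluorescence ratio of max minus min over baseline; more negative score means more quench and so TMEM16A activation or potentiation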
# The depositor's hits bear a star; i = inactive; x = no result given; ! = not confirmed by another sample. Hits are enriched below; roughly 3.8% of the tested compounds scored in any of these assays.
SMILES,CSC inhib,Beta apoptosis,MC4R antagonist,MC4R ag barr,ANO1 block,TMEM16A act
CNC(=O)COC(=O)c1[nH]c(C)c(C(C)=O)c1C,x,-11,-2,0,i,i
COc1cc(/C=C(/C#N)c2ccccc2F)ccc1OCc1ccccc1,116*,-2,11,-1,i,i
O=C(Cc1ccsc1)N1CCN(S(=O)(=O)c2ccccc2F)CC1,x,3,0,0,x,i
CC(C)(C)OC(=O)NCc1ccc(CNC(=O)c2[nH]cnc2C(=O)Nc2ccccc2F)cc1,x,x,-1,9.3*,x,x
CSc1ncccc1C(=O)N1CCN(S(=O)(=O)c2ccc3c(c2)OCCO3)CC1,-20,-3,14,-5,x,i
CCCCCC(=O)Nc1ccc(N2CCN(C(=O)CCC)CC2)cc1,17,2,14,-1,100*,i
CCOc1ccc(C(Nc2cccnc2)c2cc(Cl)c3cccnc3c2O)cc1 (stereo unspecified),3,86*,22,-5,i,i
CCCC1NC(=O)c2cccnc2-n2c1nc1cc(F)c(F)cc1c2=O (stereo unspecified),x,x,15,0,x,x
O=C(CCc1ccc(Oc2cc([N+](=O)[O-])cc([N+](=O)[O-])c2)cc1)N1CCCCCC1,96*,10,7,1,i,i
CCOC(=O)C1(Cc2cccc(OC)c2)CCN(CC=C(C)C)CC1,1,-2,-4,0,i,i
COc1ccc(-c2cc(C(F)(F)F)nc(SCC(=O)Nc3ccc4c(c3)OCO4)n2)cc1,0,12,-2,-1,i,i
CCOC(=O)c1ccc(NC(=O)CCc2nc(-c3ccc(C)cc3)no2)cc1,-7,-5,14,9.7*,i,i
O=C(Cc1ccccc1)Nc1ccc(Br)c(Cl)c1,14,-10,9,-1,i,i
COc1ccc(CCNC(=O)CSc2nc(-c3ccco3)cc(C(F)(F)F)n2)cc1OC,-7,-13,6,2,i,i
Cc1ccccc1CSc1nnc(-c2ccncc2)n1C,-5,-4,2,-1,i,i
O=C1/C(=C/c2ccccc2Cl)SC(=S)N1CCCC(=O)N(CCO)c1ccccc1,27,x,22,0,i,i
COc1ccc(NS(=O)(=O)c2ccc(C(=O)N3CCN(Cc4ccccc4)CC3)cc2)cc1,-6,20,2,-3,25*,i
CCOC(=O)COc1ccc(/C=C/[N+](=O)[O-])c(OCC(=O)OCC)c1,6,10,26,-3,i,i
Cc1ccc(N2C(=O)C3CC(c4ccccc4)=C4C5C=CC(C6C(=O)N(c7ccc(C)cc7C)C(=O)C56)C4C3C2=O)c(C)c1 (stereo unspecified),x,-1,6,0,i,i
CC(C)n1c(CN(C)Cc2ccccc2)nc2c1c(=O)n(C)c(=O)n2C,10,96*,x,x,i,x
COc1ccc(-n2ncc3c2CC(C)(C)CC3NC(=O)c2ocnc2C)cc1 (stereo unspecified),4,1,4,-3,i,i
CCn1cc([N+](=O)[O-])c(C(=O)N2CCCCCC2)n1,x,1,5,2,i,i
O=C(NCc1ccc(F)cc1)c1ccccc1OCc1ccccc1,-5,5,-5,0,i,i
Cc1ccc(Nc2nc(-c3c(C)nc4ncccn34)cs2)cc1,62,9,-18,-4,i,i
Clc1ccc(OCCCN2CCCCC2)c(Br)c1,7,9,-5,-1,i,-14*
SMILES,CSC inhib,Beta apoptosis,MC4R antagonist,MC4R ag barr,ANO1 block,TMEM16A act
COc1ccccc1C(C)NS(=O)(=O)c1cccs1 (stereo unspecified),0,-2,x,x,i,x
COc1ccccc1/C=N/NC(=O)C(=O)Nc1ccccc1OC(F)(F)C(F)F,-5,1,0,2,i,i
Clc1ccccc1Nc1nc(-c2cccnc2)cs1,24,-5,18,0,i,i
CC(=O)CSc1nnc(-c2ccc3c(c2)OCO3)o1,13,-2,-2,-2,i,-16*
Cc1ccc(OCC(=O)NNC(=O)C2CCN(c3ncnc4sc(C)c(C)c34)CC2)cc1,-4,-5,2,-1,i,i
COCc1cccc(-c2csc(C(O)c3ccccc3)n2)c1 (stereo unspecified),x,x,3,1,x,x
COc1ccc2[nH]c3c(N4CC(C)OC(C)C4)ncnc3c2c1 (stereo unspecified),1,6,x,x,i,x
Cc1ccc2c(c1)c1c(n2CC(O)CNC(CO)(CO)CO)CCCC1 (stereo unspecified),-13,0,8,-1,i,i
COc1ccc(-c2sc3cc(OC)c(OC)cc3c2-c2ccc(O)cc2)cc1,137*,8,9,4,x,x
N=c1c2c(n(Cc3ccc(Cl)c(Cl)c3)c3c1CCC3)CCCC2,x,102*,6,0,i,i
CCOC(=O)c1c2c(n(Cc3ccccc3)c1C)C(=O)C(=O)c1ccccc1-2,x,x,-7,2,x,i
COc1ccc2nc(-n3c(O)c(C4=c5ccccc5=NC4=O)[nH]c3=S)sc2c1,111*,10,-5,-2,i,i
c1ccc(-c2cc3c(ccc4nonc43)nn2)cc1,4,5,6,0,i,i
c1ccc(CNc2c(-c3cccc(SC4CCCCC4)c3)nc3ccccn23)cc1,102*,124*,16,1,x,i
O=C(Nc1cc(Sc2ccccn2)cc([N+](=O)[O-])c1)c1ccc(Cl)cc1,46,75*,3,1,i,i
O=C1NC(Cc2ccccc2)c2nc3ccc(Cl)cc3c(=O)n2-c2ccccc21 (stereo unspecified),x,2,x,x,x,x
COc1ccc(N2CCN(CC(=O)c3ccccc3)CC2)cc1,0,-2,16,-2,i,i
O=C(Nc1ccc(OC(F)F)c(Cl)c1)C(c1ccccc1)c1ccccc1,40,95*,9,3,i,i
Cc1cccc(Cn2nc(C(C)(C)C)cc2C(=O)Nc2ccc(F)cc2)c1,70,30,5,8.5*,i,i
Cc1ccc(Nc2nc(N)c([N+](=O)[O-])c(N3CCOCC3)n2)cc1C,-5,-7,19,0,i,i
CC(C)CC(=O)NC(NC(=S)Nc1sc2c(c1C#N)CCCC2)C(Cl)(Cl)Cl (stereo unspecified),80*,21,-2,-1,100*,i
COc1ccc(C(=O)Oc2ccc(N(C)S(=O)(=O)c3ccccc3)cc2)cc1[N+](=O)[O-],-9,3,3,-1,i,i
O=[N+]([O-])c1c(Nc2cccc(O)c2)cc(Cl)c2nonc12,69,34,-38,-4,25*,-11*
